{"data": "Published values of several laboratories", "target": "Dual specificity protein kinase CLK3 (CLK3, Homo sapiens, UniProt P49761)"}
{"SMILES": "C[C@H]1CC[C@H](n2c3cnccc3c3cnc(Nc4ccc5c(n4)CCN(C(=O)CO)C5)nc32)CC1", "read-out": "cell-free assay", "concentration": "1 µM", "quantity": "remaining signal", "result": "100%"}
{"SMILES": "CCCCC(=O)Nc1ccc(-c2ccc3ncn(CCC)c(=O)c3c2)cn1", "read-out": "binding", "technique": "competition with immobilised ligand", "concentration": "0.5 µM", "quantity": "remaining binding", "result": "78%"}
{"SMILES": "C=CC(=O)N1CCC([C@@H]2CCNc3c(C(N)=O)c(-c4ccc(Oc5ccccc5)cc4)nn32)CC1", "read-out": "enzyme activity", "mode": "inhibitor", "concentration": "1 µM", "quantity": "inhibition", "result": "16%"}
{"SMILES": "Cc1cc(O)c(-c2ccc([C@@H](C)CN(C)C)cc2)c2c1[nH]c(=O)c1sccc12", "read-out": "enzyme activity", "mode": "inhibitor", "concentration": "0.1 µM", "quantity": "inhibition", "result": "-13.2%"}
{"SMILES": "CN1CCN(C(=O)c2ccc(NC(=O)Nc3ccc(N(C)c4ccnc(Nc5ccc(CS(C)(=O)=O)cc5)n4)cc3)cc2)CC1", "read-out": "binding", "concentration": "1 µM", "quantity": "remaining binding", "result": "95%"}
{"SMILES": "CC(C)S(=O)(=O)c1ccc2nccc(Nc3ccc4sc(C5CCCC5)nc4c3)c2c1", "read-out": "enzyme activity", "mode": "inhibitor", "concentration": "1 µM", "quantity": "activity vs control", "result": "110%"}
{"SMILES": "C1=C/COCc2cc(ccc2OCCN2CCCC2)Nc2nccc(n2)-c2cccc(c2)COC/1", "read-out": "binding", "concentration": "0.1 µM", "quantity": "remaining binding", "result": "100%"}
{"SMILES": "C=CC(=O)N1CCC[C@@H](n2nc(-c3ccc(Oc4ccccc4)cc3)c3c(N)ncnc32)C1", "read-out": "enzyme activity", "mode": "inhibitor", "concentration": "1 µM", "quantity": "inhibition", "result": "23%"}
